# Data published in ChEMBL document CHEMBL1806428, “Design and synthesis of spiro derivatives of parthenin as novel anti-cancer agents” (Eur J Med Chem, 2011).
# Experiments:
# [1] = Partition coefficient, log P of the compound; type: physicochemical; settings: octanol/water
# PC-3 = experiment: Cytotoxicity against human PC3 cells assessed as cell growth after 48 hrs by sulforhodamine B assay; type: functional, cell-based
# How it was run: (§1)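 Log-phase cells seeded at 10^4/well and allowed to attach for 24 h at 37 °C, 5% CO2. Exposed for 48 h to 0.1–100 (1:10 serial dilutions), four replicate wells per condition. Fixed with cold 50% TCA for 1 h at 4 °C, stained with sulforhodamine B, dye dissolved in Tris, OD read at 540 nm. Blank-subtracted growth expressed relative to untreated cells (100%); IC50 reported.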
# DU-145 = experiment: Cytotoxicity against human DU145 cells assessed as cell growth after 48 hrs by sulforhodamine B assay; type: functional, cell-based; how it was run: as §1
# SW-620 = experiment: Cytotoxicity against human SW620 cells assessed as cell growth after 48 hrs by sulforhodamine B assay; type: functional, cell-based; how it was run: as §1
Structure (SMILES),logP [1],"IC50 (PC-3; Homo sapiens, PC-3, 48 h) [µM]",IC50 (PC-3; pc-3) [µM],"IC50 (DU-145; Homo sapiens, DU-145, 48 h) [µM]",IC50 (DU-145; du-145) [µM],"IC50 (SW-620; Homo sapiens, SW-620, 48 h) [µM]",IC50 (SW-620; sw-620) [µM]
C[C@H]1CC[C@@H]2[C@@H](OC(=O)[C@]23CC(c2cccc(Cl)c2)N(c2ccccc2)O3)[C@]2(C)C(=O)C=C[C@@]12O (mixture of isomers),3.87,–,–,–,–,–,–
C[C@H]1CC[C@@H]2[C@@H](OC(=O)[C@]23CC(c2ccc(C#N)cc2)N(c2ccccc2)O3)[C@]2(C)C(=O)C=C[C@@]12O (stereo partly drawn),–,4.8,9.1,5,7,4.8,5
Cc1ccccc1C1C[C@@]2(ON1c1ccccc1)C(=O)O[C@@H]1[C@H]2CC[C@H](C)[C@]2(O)C=CC(=O)[C@@]12C (stereo partly drawn),–,15,–,4.5,5.1,12,9
C[C@H]1CC[C@@H]2[C@@H](OC(=O)[C@]23CC(c2ccccc2)N(c2ccccc2)O3)[C@]2(C)C(=O)C=C[C@@]12O (mixture of isomers),3.19,–,–,–,–,–,–
Cc1ccc(C2C[C@@]3(ON2c2ccccc2)C(=O)O[C@@H]2[C@H]3CC[C@H](C)[C@]3(O)C=CC(=O)[C@@]23C)cc1 (stereo partly drawn),–,8.5,9.1,8.1,6.3,8.7,9
C[C@H]1CC[C@@H]2[C@@H](OC(=O)[C@]23CC(c2cccc(F)c2)N(c2ccccc2)O3)[C@]2(C)C(=O)C=C[C@@]12O (stereo partly drawn),–,4.8,9,5,8.1,4.8,5.1
C[C@H]1CC[C@@H]2[C@@H](OC(=O)[C@]23CC(c2ccccc2Cl)N(c2ccccc2)O3)[C@]2(C)C(=O)C=C[C@@]12O (stereo partly drawn),–,3.5,6.3,6,4.1,5.5,9.2
C[C@H]1CC[C@@H]2[C@@H](OC(=O)[C@]23CC(c2c(F)cccc2F)N(c2ccccc2)O3)[C@]2(C)C(=O)C=C[C@@]12O (stereo partly drawn),–,2.5,2.3,12,9,5,7.2
COc1cccc(C2C[C@@]3(ON2c2ccccc2)C(=O)O[C@@H]2[C@H]3CC[C@H](C)[C@]3(O)C=CC(=O)[C@@]23C)c1 (stereo partly drawn),–,12,9,10,11,7.5,6.6
C[C@H]1CC[C@@H]2[C@@H](OC(=O)[C@]23CC(c2c(Cl)cccc2Cl)N(c2ccccc2)O3)[C@]2(C)C(=O)C=C[C@@]12O (mixture of isomers),4.45,–,–,–,–,–,–
C[C@H]1CC[C@@H]2[C@@H](OC(=O)[C@]23CC(c2ccccc2F)N(c2ccccc2)O3)[C@]2(C)C(=O)C=C[C@@]12O (stereo partly drawn),–,2.7,2.5,4.1,6,9,10.2
C[C@H]1CC[C@@H]2[C@@H](OC(=O)[C@]23CC(c2ccc(Br)cc2)N(c2ccccc2)O3)[C@]2(C)C(=O)C=C[C@@]12O (mixture of isomers),4,–,–,–,–,–,–
C[C@H]1CC[C@@H]2[C@@H](OC(=O)[C@]23CC(c2c(F)c(F)c(F)c(F)c2F)N(c2ccccc2)O3)[C@]2(C)C(=O)C=C[C@@]12O (stereo partly drawn),–,5.6,5,9.3,6.1,3,5.5
C[C@H]1CC[C@@H]2[C@@H](OC(=O)[C@]23CC(c2ccccc2Cl)N(c2ccccc2)O3)[C@]2(C)C(=O)C=C[C@@]12O (mixture of isomers),3.87,–,–,–,–,–,–
